*1 amine or outer side, *2 acyl side, *3 side chain or, on linkers, in order; H or OH if unused. Where a SMILES comes first, the peptide text is derived from it. [ ]: non-standard residue; d: D form. The star is where a group is joined. X1 = O=C([C@H](Cc1ccccc1)OC[C@@H]1CCCN1[*:1])[*:2]; X2 = CC(CN[*:1])CC(N)C(O)CC(=O)[*:2]; NHCH2(2-pyridyl) = c1ccc(CN*)nc1; Boc = CC(C)(C)OC(=O)*; For = O=C*
How the values were obtained:
Renin = molecular target: T1, Renin (Homo sapiens, UniProt P00797); assay: Inhibition of Human plasma renin; type: cell-free
T1 sequence (P00797 whole entry): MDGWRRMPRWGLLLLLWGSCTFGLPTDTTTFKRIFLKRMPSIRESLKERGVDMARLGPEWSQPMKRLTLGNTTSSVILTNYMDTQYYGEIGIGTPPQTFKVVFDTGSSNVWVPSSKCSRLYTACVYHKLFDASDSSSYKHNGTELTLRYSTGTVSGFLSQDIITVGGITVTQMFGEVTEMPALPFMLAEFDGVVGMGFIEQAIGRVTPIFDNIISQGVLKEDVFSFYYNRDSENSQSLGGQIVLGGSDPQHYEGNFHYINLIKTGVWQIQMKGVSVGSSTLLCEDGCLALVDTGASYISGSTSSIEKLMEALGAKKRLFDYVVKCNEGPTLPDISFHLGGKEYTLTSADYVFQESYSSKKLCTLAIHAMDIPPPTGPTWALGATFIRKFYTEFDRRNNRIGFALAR
Summary of the method: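 Lyophilized human plasma containing 0.1% EDTA was used for angiotensin I generation with phenylmethanesulfonyl fluoride and maleate buffer pH 6.0. Inhibitor was added in a 1% Tween 80/water vehicle, followed by 90 min at 37 °C. Angiotensin I was measured by radioimmunoassay. Percent inhibition was taken against control tubes. IC50 was estimated graphically from 3-4 inhibitor concentrations on a semilog plot.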

Homo sapiens = species: Homo sapiens; assay: % compound remaining at 60 min in presence of degradative enzyme elastase (in vitro); type: functional
Summary of the method: (§1)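 Enzyme stocks were made in 50 mM Tris-HCl pH 7.5 (stock chymotrypsin 25 units/mL; elastase and carboxypeptidase Y 50 units/mL). Peptide at 0.8 mg/mL in 10% DMSO/Tris received 5 µL enzyme per 0.25 mL and was incubated at 37 °C for 0 or 60 min, then quenched with HPLC solvent B. Reverse-phase HPLC used an acetonitrile gradient. The 204 nm peak height was compared with the 0-min control. Incubations were run in triplicate, each assayed in duplicate.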

[1] = % compound remaining at 60 min in presence of degradative enzyme carboxypeptidase Y (in vitro); summary of the method: as §1
[2] = molecular target: Chymotrypsinogen A (Bos taurus) (UniProt P00766); assay: % compound remaining at 60 min in presence of degradative […] (in vitro); summary of the method: as §1

Row | IC50 (Renin) | Structure (SMILES) | other results
1 | 2500 µM | CC[C@H](C)[C@H](NC(=O)CC(O)C(N)CC(C)CNC(=O)[C@H](Cc1cnc[nH]1)NC(=O)[C@H](Cc1ccccc1)OC[C@@H]1CCCN1C(=O)OC(C)(C)C)C(=O)N[C@@H](Cc1ccccc1)C(=O)OC (stereo not given in full) | 
2 | 330 µM | CC[C@H](C)[C@H](NC(=O)CC(O)C(N)CC(C)CNC(=O)[C@H](Cc1c[nH]cn1)NC(=O)[C@H](Cc1ccccc1)OC[C@@H]1CCCN1C(=O)[C@H](Cc1cn(C=O)c2ccccc12)NC(C)=O)C(=O)N[C@@H](Cc1ccccc1)C(=O)OC (stereo not given in full) (Ac-W(For)[X1]H[X2]IF-OMe) | 
3 | 18 µM | CC[C@H](C)[C@H](NC(=O)[C@H](C)OC[C@H](CC(C)C)NC(=O)[C@H](Cc1cnc[nH]1)NC(=O)[C@H](Cc1ccccc1)NC(=O)[C@@H]1CCCN1C(=O)[C@H](Cc1cnc[nH]1)NC(=O)[C@@H]1CCCN1)C(=O)N[C@@H](Cc1cnc[nH]1)C(=O)N[C@H](CCCCN)C(=O)O | 
4 | 1.7 µM | CC[C@H](C)[C@H](NC(=O)[C@@H](OC[C@H](CC(C)C)NC(=O)[C@H](Cc1c[nH]cn1)NC(=O)[C@H](Cc1ccccc1)NC(=O)[C@@H]1CCCN1C(=O)[C@H](Cc1c[nH]cn1)NC(=O)[C@@H]1CCCN1)C(C)C)C(=O)N[C@@H](Cc1c[nH]cn1)C(=O)N[C@H](CCCCN)C(=O)O | 
5 | 1000 µM | CC[C@H](C)[C@H](NC(=O)CC(O)C(N)CC(C)CNC(=O)[C@H](Cc1cnc[nH]1)NC(=O)[C@H](Cc1ccccc1)OC[C@@H]1CCCN1C(=O)[C@H](Cc1cn(C=O)c2ccccc12)NC(=O)OC(C)(C)C)C(=O)N[C@@H](Cc1ccccc1)C(=O)OC (stereo not given in full) (Boc-W(For)[X1]H[X2]IF-OMe) | 
6 | 100 µM | CC[C@H](C)[C@H](NC(=O)CC(O)C(N)CC(C)CNC(=O)[C@H](Cc1c[nH]cn1)NC(=O)[C@H](Cc1ccccc1)OC[C@@H]1CCCN1C(=O)[C@H](Cc1c[nH]cn1)NC(=O)OC(C)(C)C)C(=O)NCc1ccccn1 (stereo not given in full) | 
7 | 0.05 µM | CC[C@H](C)[C@H](NC(=O)[C@@H](NC[C@H](CC(C)C)NC(=O)[C@H](Cc1c[nH]cn1)NC(=O)[C@H](Cc1ccccc1)NC(=O)[C@@H]1CCCN1C(=O)[C@H](Cc1c[nH]cn1)NC(=O)[C@@H]1CCCN1)C(C)C)C(=O)N[C@@H](Cc1c[nH]cn1)C(=O)N[C@H](CCCCN)C(=O)O | 
8 | 140 µM | CC[C@H](C)[C@H](NC(=O)CC(O)C(N)CC(C)CNC(=O)[C@H](Cc1cnc[nH]1)NC(=O)[C@H](Cc1ccccc1)OC[C@@H]1CCCN1C(=O)OC(C)(C)C)C(=O)NCc1ccccn1 (stereo not given in full) | 
9 |  | CC(C)[C@H](NC(=O)[C@H](Cc1ccccc1)NC(=O)[C@H](Cc1ccccc1)NC(=O)[C@H](Cc1c[nH]cn1)NC(=O)[C@H](Cc1ccccc1)NC(=O)[C@@H]1CCCN1C(=O)[C@H](Cc1c[nH]cn1)NC(=O)[C@@H]1CCCN1)C(=O)N[C@@H](Cc1ccc(O)cc1)C(=O)N[C@@H](CCCCN)C(=O)O [RIP] (H-PHPFHFFVYK-OH) | Remaining (Homo sapiens): 13%
10 | 1.6 µM | CC[C@H](C)[C@H](NC(=O)[C@@H](NCC(O)[C@H](CC(C)C)NC(=O)[C@H](Cc1c[nH]cn1)NC(=O)[C@H](Cc1ccccc1)OC[C@@H]1CCCN1C(=O)[C@H](Cc1ccccc1)NC(=O)OC(C)(C)C)C(C)C)C(=O)NCc1ccccn1 (stereo not given in full) | 
11 | 4.1 µM | CC[C@H](C)[C@H](NC(=O)CC(O)C(N)CC(C)CNC(=O)[C@H](Cc1cnc[nH]1)NC(=O)[C@H](Cc1ccccc1)NC(=O)[C@@H]1CCCN1C(=O)OC(C)(C)C)C(=O)NCc1ccccn1 (stereo not given in full) (Boc-PFH[X2]I-{NHCH2(2-pyridyl)}) | 
12 | 2.3 µM | CC[C@H](C)[C@H](NC(=O)[C@@H](NCC(O)[C@H](CC(C)C)NC(=O)[C@H](Cc1c[nH]cn1)NC(=O)[C@H](Cc1ccccc1)OC[C@@H]1CCCN1C(=O)OC(C)(C)C)C(C)C)C(=O)NCc1ccccn1 (stereo not given in full) | 
13 | 440 µM | CC[C@H](C)[C@H](NC(=O)CC(O)C(N)CC(C)CNC(=O)[C@H](Cc1c[nH]cn1)NC(=O)[C@H](Cc1ccccc1)OC[C@@H]1CCCN1C(=O)[C@H](Cc1c[nH]cn1)NC(=O)OC(C)(C)C)C(=O)N[C@@H](Cc1ccccc1)C(=O)OC (stereo not given in full) (Boc-H[X1]H[X2]IF-OMe) | 
14 | 0.36 µM | CC[C@H](C)[C@H](NC(=O)[C@@H](NCC(O)[C@H](CC(C)C)NC(=O)[C@H](Cc1cnc[nH]1)NC(=O)[C@H](Cc1ccccc1)NC(=O)[C@@H]1CCCN1C(=O)OC(C)(C)C)C(C)C)C(=O)NCc1ccccn1 (stereo not given in full) | 
15 | 7 µM | CC(C)[C@H](NC(=O)[C@H](Cc1ccccc1)NC(=O)[C@H](Cc1ccccc1)NC(=O)[C@H](Cc1ccccc1)NC(=O)[C@H](Cc1c[nH]cn1)NC(=O)[C@H](Cc1ccccc1)NC(=O)[C@@H]1CCCN1C(=O)[C@H](Cc1c[nH]cn1)NC(=O)[C@@H]1CCCN1)C(=O)N[C@@H](Cc1ccc(O)cc1)C(=O)N[C@@H](CCCCN)C(=O)O [RIP] (H-PHPFHFFFVYK-OH) | Remaining [1]: 2%; Remaining [2]: 3%
16 | 1.8 µM | CC[C@H](C)[C@H](NC(=O)[C@H](CC(C)C)OC[C@H](CC(C)C)NC(=O)[C@H](Cc1cnc[nH]1)NC(=O)[C@H](Cc1ccccc1)NC(=O)[C@@H]1CCCN1C(=O)[C@H](Cc1cnc[nH]1)NC(=O)[C@@H]1CCCN1)C(=O)N[C@@H](Cc1cnc[nH]1)C(=O)N[C@H](CCCCN)C(=O)O | 
17 | 5.8 µM | CC[C@H](C)[C@H](NC(=O)CC(O)C(N)CC(C)CNC(=O)[C@H](Cc1c[nH]cn1)NC(=O)[C@H](Cc1ccccc1)NC(=O)[C@@H]1CCCN1C(=O)OC(C)(C)C)C(=O)N[C@@H](Cc1ccccc1)C(=O)OC (stereo not given in full) (Boc-PFH[X2]IF-OMe) | 
18 | 3 µM | CC[C@H](C)[C@H](NC(=O)[C@@H](NCC(O)[C@H](CC(C)C)NC(=O)[C@H](Cc1cnc[nH]1)NC(=O)[C@H](Cc1ccccc1)OC[C@@H]1CCCN1C(=O)[C@H](Cc1cnc[nH]1)NC(=O)OC(C)(C)C)C(C)C)C(=O)NCc1ccccn1 (stereo not given in full) | 

Source: ChEMBL document CHEMBL1124066, “Renin inhibitors containing psi[CH2O] pseudopeptide inserts” (J Med Chem, 1988)
